These results are taken from ChEMBL document CHEMBL1777810, “Synthesis and in vitro anti-HIV activity of N-1,3-benzo[d]thiazol-2-yl-2-(2-oxo-2H-chromen-4-yl)acetamide derivatives using MTT method” (Bioorg Med Chem Lett, 2011).

The CC50 is the concentration giving 50% cytotoxicity. Low readings indicate harm at low concentration, high ones better tolerance by the cells. As a reminder, the EC50 is the concentration needed to bring the measured effect to its halfway point.

Data set [1] is described as follows: Cytotoxicity against human mock-infected MT4 cells after 4 days by MTT assay. The class given is cell-based. Summed up:
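Mock-infected MT-4 cells were grown in HEPES-buffered RPMI-1640 with 10% heat-inactivated FCS and subcultured every 3–4 d. Viability was read by MTT at 7.5 mg/ml for 1 h at 37 °C, with formazan dissolved in acidified Triton X-100/isopropanol and read at A540 minus A690. CC50 is the concentration lowering OD540 of the mock-infected control by 50%.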
For orientation: Formazan colour is commonly taken as a measure of viable cells.

The subject of data set [2] is Human immunodeficiency virus 1. Description: Antiviral activity against wild type HIV1 infected in human MT4 cells assessed as protection against virus-induced cytopathogenicity after 5 days by MTT assay. The settings on record: Human immunodeficiency virus 1, MT4, 120 h. Background: Damage to the host cells serves as the signal in cytopathic effect assays.

In brackets after ≈: the same amount, converted by molar mass. Some results are limits rather than exact numbers.

The compound `Cc1cccc2c(CC(=O)Nc3nc4ccc([N+](=O)[O-])cc4s3)cc(=O)oc12` came in with a CC50 at 96 h in data set [1] above 12 µg/mL. Besides, the EC50 in data set [2] is 12 µg/mL (≈ 30.3 µM).

The compound `Cc1cccc2c(CC(=O)Nc3nc4cc(Cl)c(F)cc4s3)cc(=O)oc12` gave a CC50 at 96 h in data set [1] above 58 µg/mL. Moreover, in data set [2], the EC50 came to 58 µg/mL (≈ 144 µM).

For `COc1ccc2nc(NC(=O)Cc3cc(=O)oc4ccc5ccccc5c34)sc2c1`, the CC50 at 96 h in data set [1] was above 100 µg/mL. For the same compound, in data set [2], the EC50 stood at 100 µg/mL (≈ 240 µM).

In data set [1], `Cc1ccc2c(CC(=O)Nc3nc4ccc(Cl)cc4s3)cc(=O)oc2c1C` returned a CC50 at 96 h above 60 µg/mL. Besides, the EC50 in data set [2] is 60 µg/mL (≈ 150 µM).

`Cc1cccc2c(CC(=O)Nc3nc4ccc(F)cc4s3)cc(=O)oc12` returned a half-maximal cytotoxic concentration (CC50) at 96 h in data set [1] above 100 µg/mL. In data set [2], the concentration giving a half-maximal response (EC50) is 100 µg/mL (≈ 271 µM).

`O=C(Cc1cc(=O)oc2cc(O)ccc12)Nc1nc2ccc(Cl)cc2s1` registered a CC50 at 96 h in data set [1] above 7 µg/mL. Further, the EC50 in data set [2] came to 7 µg/mL (≈ 18.1 µM).

In data set [1], `Cc1ccc2c(CC(=O)Nc3nc4ccc(Cl)cc4s3)cc(=O)oc2c1` gave a CC50 at 96 h above 44 µg/mL. For the same compound, the EC50 in data set [2] came out at 44 µg/mL (≈ 114 µM).

In data set [1], `Cc1ccc2oc(=O)cc(CC(=O)Nc3nc4ccc(Cl)cc4s3)c2c1` displayed a half-maximal cytotoxic concentration (CC50) at 96 h above 27 µg/mL. Further, in data set [2], the EC50 was 27 µg/mL (≈ 70.2 µM).

In data set [1], `Cc1cn([C@H]2C[C@H](N=[N+]=[N-])[C@@H](CO)O2)c(=O)[nH]c1=O` [ZIDOVUDINE] yielded a cytotoxic concentration (CC50) at 96 h of 65.4 µg/mL (≈ 245 µM). The EC50 in data set [2] worked out at 0.0012 µg/mL (≈ 0.00449 µM).

Compound `Cc1ccc2c(CC(=O)Nc3nc4cc(Cl)c(F)cc4s3)cc(=O)oc2c1C` yielded a CC50 at 96 h in data set [1] above 97 µg/mL. For the same compound, in data set [2], the EC50 came out at 97 µg/mL (≈ 233 µM).

For the compound `Cc1ccc2c(CC(=O)Nc3nc4ccc(F)cc4s3)cc(=O)oc2c1`, the CC50 at 96 h in data set [1] was above 44 µg/mL. Also, in data set [2], the 50% effective concentration (EC50) is 44 µg/mL (≈ 119 µM).

In data set [1], `Cc1ccc2oc(=O)cc(CC(=O)Nc3nc4ccc(F)cc4s3)c2c1` came in with a CC50 at 96 h above 20 µg/mL. For the same compound, the EC50 in data set [2] is 20 µg/mL (≈ 54.3 µM).

In data set [1], `Cc1cccc2c(CC(=O)Nc3nc4ccc(Cl)cc4s3)cc(=O)oc12` returned a CC50 at 96 h above 21 µg/mL. In addition, the EC50 in data set [2] was 21 µg/mL (≈ 54.6 µM).

As for `Cc1ccc2c(CC(=O)Nc3nc4ccc([N+](=O)[O-])cc4s3)cc(=O)oc2c1C`, in data set [1], the CC50 at 96 h is above 9 µg/mL. The EC50 in data set [2] was 9 µg/mL (≈ 22 µM).

`COc1ccc2nc(NC(=O)Cc3cc(=O)oc4c3ccc3ccccc34)sc2c1` yielded a CC50 at 96 h in data set [1] above 100 µg/mL. Further, the EC50 in data set [2] stood at 100 µg/mL (≈ 240 µM).

In turn, `O=C(Cc1cc(=O)oc2cc(O)ccc12)Nc1nc2ccc(F)cc2s1` registered a CC50 at 96 h in data set [1] above 21 µg/mL. In addition, the EC50 in data set [2] is 21 µg/mL (≈ 56.7 µM).

With `Cc1ccc2c(CC(=O)Nc3nc4ccc(F)cc4s3)cc(=O)oc2c1C`, the CC50 at 96 h in data set [1] is above 24 µg/mL. In addition, the EC50 in data set [2] came out at 24 µg/mL (≈ 62.8 µM).

Turning to `Cc1cc(C)c2oc(=O)cc(CC(=O)Nc3nc4cc(Cl)c(F)cc4s3)c2c1`, the CC50 at 96 h in data set [1] is above 16 µg/mL. For the same compound, the EC50 in data set [2] was found to be 16 µg/mL (≈ 38.4 µM).

Regarding `Cc1ccc2oc(=O)cc(CC(=O)Nc3nc4cc(Cl)c(F)cc4s3)c2c1`, the CC50 at 96 h in data set [1] was above 12 µg/mL. In data set [2], the EC50 amounted to 12 µg/mL (≈ 29.8 µM).

On to `Cc1ccc2oc(=O)cc(CC(=O)Nc3nc4ccc([N+](=O)[O-])cc4s3)c2c1`, for which the CC50 at 96 h in data set [1] is above 32 µg/mL. Also, the EC50 in data set [2] is 32 µg/mL (≈ 80.9 µM).

Regarding `Cc1cc(C)c2oc(=O)cc(CC(=O)Nc3nc4ccc([N+](=O)[O-])cc4s3)c2c1`, the CC50 at 96 h in data set [1] is above 100 µg/mL. For the same compound, the EC50 in data set [2] was 100 µg/mL (≈ 244 µM).

Consider `O=C(Cc1cc(=O)oc2cc(O)ccc12)Nc1nc2cc(Cl)c(F)cc2s1`, for which, in data set [1], the CC50 at 96 h was above 100 µg/mL. In addition, in data set [2], the EC50 was 100 µg/mL (≈ 247 µM).

In the case of `O=C(Cc1cc(=O)oc2cc(O)ccc12)Nc1nc2ccc([N+](=O)[O-])cc2s1`, in data set [1], the CC50 at 96 h is above 8 µg/mL. For the same compound, the EC50 in data set [2] turned out to be 8 µg/mL (≈ 20.1 µM).

For the compound `Cc1ccc2c(CC(=O)Nc3nc4cc(Cl)c(F)cc4s3)cc(=O)oc2c1`, the CC50 at 96 h in data set [1] is above 17 µg/mL. For the same compound, the EC50 in data set [2] is 17 µg/mL (≈ 42.2 µM).

For `Cc1ccc2c(CC(=O)Nc3nc4ccc([N+](=O)[O-])cc4s3)cc(=O)oc2c1`, the CC50 at 96 h in data set [1] is above 49 µg/mL. Also, the EC50 in data set [2] was found to be 49 µg/mL (≈ 124 µM).

For the compound `Cc1cc(C)c2oc(=O)cc(CC(=O)Nc3nc4ccc(F)cc4s3)c2c1`, the CC50 at 96 h in data set [1] is above 38 µg/mL. Moreover, the EC50 in data set [2] stood at 38 µg/mL (≈ 99.4 µM).

`Cc1cc(C)c2oc(=O)cc(CC(=O)Nc3nc4ccc(Cl)cc4s3)c2c1` showed a CC50 at 96 h in data set [1] above 65 µg/mL. The EC50 in data set [2] was found to be 65 µg/mL (≈ 163 µM).
